{"data": "Experimental data collected from several papers", "target": "Mitogen-activated protein kinase kinase kinase 7 (MAP3K7, Homo sapiens, UniProt O43318)"}
{"SMILES": "O=C(Nc1cnn(-c2csc(C(=O)NC3COC3)c2)c1)Nc1ccccc1Cl", "observed": "enzyme activity", "action": "inhibitor", "tested at": "5 µM", "endpoint": "remaining activity", "value": "98%"}
{"SMILES": "COc1cc2ncnc(Nc3ccc(F)c(Cl)c3)c2cc1OCCCN1CCOCC1", "observed": "cell-free assay", "tested at": "0.5 µM", "endpoint": "remaining signal", "value": "91.3%"}
{"SMILES": "COc1cc(/C=C/C(=O)CC(=O)/C=C/c2ccc(O)c(OC)c2)ccc1O", "observed": "enzyme activity", "action": "inhibitor", "tested at": "1 µM", "endpoint": "activity vs control", "value": "102%"}
{"SMILES": "CS(=O)(=O)N1CCCC(NC(=O)[C@H](CCC2CCCCC2)NC(=O)c2ccc(CNc3ncnc4c3nnn4-c3ccccc3)cc2)C1 (stereo partly drawn)", "observed": "cell-free assay", "technique": "competition with immobilised ligand", "tested at": "0.1 µM", "endpoint": "remaining binding", "value": "100%"}
{"SMILES": "CNC(=O)c1cc(Oc2ccc(NC(=O)Nc3ccc(Cl)c(C(F)(F)F)c3)cc2)ccn1", "observed": "cell-free assay", "tested at": "0.5 µM", "endpoint": "remaining signal", "value": "101%"}
{"SMILES": "Oc1cccc(-c2nc(N3CCOCC3)c3oc4ncccc4c3n2)c1", "observed": "enzyme activity", "action": "inhibitor", "tested at": "10 µM", "endpoint": "remaining activity", "value": "79%"}
{"SMILES": "COc1cccc2c(NCc3ccccc3)nc(-n3c(N)nc4ccccc43)nc12", "observed": "target engagement in cells", "action": "inhibitor", "technique": "chemoproteomics", "tested at": "20 mM", "endpoint": "inhibition", "value": "-6.3%"}
{"SMILES": "Cc1ccc(Nc2nccc(N(C)c3ccc4c(C)n(C)nc4c3)n2)cc1S(N)(=O)=O", "observed": "enzyme activity", "action": "inhibitor", "tested at": "10 µM", "endpoint": "inhibition", "value": "-4%"}
{"SMILES": "C[C@H](c1ccc(F)cc1)N(Cc1cccc(C(=O)O)c1)C(=O)c1cnc2ccccc2c1", "observed": "cell-free assay", "technique": "competition with immobilised ligand", "tested at": "1 µM", "endpoint": "remaining binding", "value": "100%"}
{"SMILES": "CCN(CC)c1ccc(C2=NNC(=O)CC2C)cc1[N+](=O)[O-] (stereo not drawn)", "observed": "enzyme activity", "action": "inhibitor", "tested at": "10 µM", "endpoint": "remaining activity", "value": "107%"}
{"SMILES": "CN(C(=O)c1ccccc1)c1cc(N(C)c2ccc3c(c2)CCc2ccc(C(=O)NCCN4CCOCC4)cc2C3=O)ccc1F", "observed": "cell-free assay", "technique": "competition with immobilised ligand", "tested at": "1 µM", "endpoint": "remaining binding", "value": "100%"}
{"SMILES": "Cn1c(=O)n(-c2ccc(C(C)(C)C#N)cc2)c2c3cc(-c4cnc5ccccc5c4)ccc3ncc21", "observed": "enzyme activity", "action": "inhibitor", "tested at": "10 µM", "endpoint": "remaining activity", "value": "67%"}
{"SMILES": "C[C@@]1(Cc2ccc(C#N)cc2)C(=O)N(c2cc(Cl)cc(Cl)c2)c2ncc(C(=O)NC3(c4nc(C5CCC5)no4)CC3)n21", "observed": "cell-free assay", "technique": "competition with immobilised ligand", "tested at": "1 µM", "endpoint": "remaining binding", "value": "96%"}
{"SMILES": "Cc1ccc(C(=O)NCc2ccsc2)cc1C#Cc1cn(C(C)C)c2ncnc(N)c12", "observed": "enzyme activity", "action": "inhibitor", "tested at": "1 µM", "endpoint": "activity vs control", "value": "112%"}
{"SMILES": "CCN(CC)CCNC(=O)c1c(C)[nH]c(/C=C2\\C(=O)Nc3ccc(F)cc32)c1C", "observed": "enzyme activity", "action": "inhibitor", "tested at": "0.3 µM", "endpoint": "inhibition", "value": "52%"}
{"SMILES": "CCCOc1ccc([C@H]2[C@H](C(=O)O)[C@@H](c3ccc4c(c3)OCO4)CN2CC(=O)Nc2c(CC)cccc2CC)cc1", "observed": "cell-free assay", "technique": "competition with immobilised ligand", "tested at": "1 µM", "endpoint": "remaining binding", "value": "100%"}
{"SMILES": "C=CC(=O)Nc1cc(Nc2nccc(Nc3cc(Cl)c(F)cc3C(C)(C)O)n2)c(OC)cc1N1CC[C@@H](N(C)C)C1", "observed": "enzyme activity", "action": "inhibitor", "tested at": "1 µM", "endpoint": "inhibition", "value": "21%"}
{"SMILES": "CC(C)(O)[C@H]1CC[C@H](Nc2ccc3ncc(-c4cccc(C(F)(F)F)c4)n3n2)CC1", "observed": "enzyme activity", "action": "inhibitor", "tested at": "1 µM", "endpoint": "remaining activity", "value": "107%"}
{"SMILES": "CCCS(=O)(=O)Nc1ccc(F)c(C(=O)c2c[nH]c3ncc(-c4ccc(Cl)cc4)cc23)c1F", "observed": "enzyme activity", "action": "inhibitor", "tested at": "1 µM", "endpoint": "inhibition", "value": "< 10%"}
{"SMILES": "COc1cc(Nc2cnc(C#N)c(O[C@H](C)CN(C)C)n2)ncc1-c1cnn(C)c1", "observed": "enzyme activity", "action": "inhibitor", "technique": "radiometric", "tested at": "10 µM", "endpoint": "remaining activity", "value": "53%"}
{"SMILES": "c1ccc(CNc2nc(N3CCOc4ccccc43)nc3c2CCCC3)cc1", "observed": "target engagement in cells", "action": "inhibitor", "technique": "chemoproteomics", "tested at": "20 mM", "endpoint": "inhibition", "value": "-10.3%"}
{"SMILES": "CN(c1ccnc(CNc2nc(Nc3ccc4c(c3)CC(=O)N4)ncc2C(F)(F)F)n1)S(C)(=O)=O", "observed": "cell-free assay", "technique": "competition with immobilised ligand", "tested at": "1 µM", "endpoint": "remaining binding", "value": "48%"}
{"SMILES": "CCCOc1ccc(OC)c(F)c1C(=O)c1ccc(C(=O)N[C@@H]2CNC[C@H]2NC(=O)c2ccc3[nH]ncc3c2)cc1", "observed": "enzyme activity", "action": "inhibitor", "tested at": "10 µM", "endpoint": "remaining activity", "value": "106%"}
{"SMILES": "Cc1nc(C2CCN(C(=O)c3ccc(OC(F)(F)F)cc3N)CC2)c2ncc(N3CCN(C)CC3)cc2n1", "observed": "cell-free assay", "technique": "competition with immobilised ligand", "tested at": "1 µM", "endpoint": "remaining binding", "value": "100%"}
{"SMILES": "O=C1Nc2ccc(Cl)cc2C1=Cc1cc(Cl)c(O)c(Cl)c1", "observed": "cell-free assay", "tested at": "0.5 µM", "endpoint": "remaining signal", "value": "86.8%"}
{"SMILES": "CS(=O)(=O)N1CCCC(NC(=O)[C@H](CCC2CCCCC2)NC(=O)c2ccc(CNC(=O)c3cnc4ccccn34)cc2)C1 (stereo partly drawn)", "observed": "cell-free assay", "technique": "competition with immobilised ligand", "tested at": "0.1 µM", "endpoint": "remaining binding", "value": "94%"}
{"SMILES": "FC(F)(F)Oc1cccc(-c2cnc3ccc(-c4ccncc4)nn23)c1", "observed": "enzyme activity", "action": "inhibitor", "technique": "radiometric", "tested at": "1 µM", "endpoint": "activity vs control", "value": "58%"}
